Laboratory results published in the M2OR odorant receptor database.

Experiments:
Conditions in all cases: stereoisomer not certain
OR51E1 (Homo sapiens) [1] = target: T1, OR51E1 (Homo sapiens) (UniProt Q8TCB6)
T1 sequence (whole entry): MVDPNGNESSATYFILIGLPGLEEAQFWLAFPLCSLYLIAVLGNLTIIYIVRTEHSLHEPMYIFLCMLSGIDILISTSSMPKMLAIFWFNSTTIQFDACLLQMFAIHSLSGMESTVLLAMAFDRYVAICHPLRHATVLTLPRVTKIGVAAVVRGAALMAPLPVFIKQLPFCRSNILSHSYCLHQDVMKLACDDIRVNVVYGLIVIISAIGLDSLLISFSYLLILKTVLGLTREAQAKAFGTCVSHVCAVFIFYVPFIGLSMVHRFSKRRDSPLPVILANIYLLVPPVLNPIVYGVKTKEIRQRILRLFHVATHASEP
In short: (§1)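 Values were gathered from published papers (main text and supplementary material), with extra details requested from the original authors when needed, and checked for typos and inconsistencies. Each receptor–molecule pair is called responsive (active) if the original authors judged the measured signal statistically different from baseline, and non-responsive (inactive) otherwise. Assay methods varied by source, often transient mammalian cell-line luciferase assays. Recorded details include cell line, G-protein, co-transfected protein and tags.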

OR51E2 (Homo sapiens) = target: T2, OR51E2 (Homo sapiens) (UniProt Q9H255)
T2 sequence (whole entry): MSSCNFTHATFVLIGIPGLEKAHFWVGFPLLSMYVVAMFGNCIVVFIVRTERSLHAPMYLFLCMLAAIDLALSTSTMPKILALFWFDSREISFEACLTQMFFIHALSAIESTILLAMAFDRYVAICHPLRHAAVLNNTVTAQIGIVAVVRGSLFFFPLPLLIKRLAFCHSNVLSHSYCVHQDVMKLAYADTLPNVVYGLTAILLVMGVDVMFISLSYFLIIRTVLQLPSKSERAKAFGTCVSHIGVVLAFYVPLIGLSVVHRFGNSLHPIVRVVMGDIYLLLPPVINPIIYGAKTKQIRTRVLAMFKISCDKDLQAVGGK
In short: as §1

OR51L1 (Homo sapiens) = target: T3, OR51L1 (Homo sapiens) (UniProt Q8NGJ5)
T3 sequence (whole entry): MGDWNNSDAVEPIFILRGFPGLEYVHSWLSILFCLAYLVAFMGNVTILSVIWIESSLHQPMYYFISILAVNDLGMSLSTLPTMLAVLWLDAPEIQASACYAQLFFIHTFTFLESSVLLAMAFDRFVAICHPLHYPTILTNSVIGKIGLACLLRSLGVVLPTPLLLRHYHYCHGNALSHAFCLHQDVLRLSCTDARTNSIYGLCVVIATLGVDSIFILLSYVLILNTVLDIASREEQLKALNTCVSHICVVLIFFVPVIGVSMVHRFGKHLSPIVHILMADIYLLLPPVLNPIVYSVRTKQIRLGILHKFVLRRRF
In short: as §1

OR51A4 (Homo sapiens) = OR51A4 (Homo sapiens) (UniProt Q8NGJ6)
In short: as §1

OR51A7 (Homo sapiens) = OR51A7 (Homo sapiens) (UniProt Q8NH64)
In short: as §1

OR51B2 (Homo sapiens) = OR51B2 (Homo sapiens) (UniProt Q9Y5P1)
In short: as §1

OR51B4 (Homo sapiens) = OR51B4 (Homo sapiens) (UniProt Q9Y5P0)
In short: as §1

OR51B5 (Homo sapiens) = target: T4, OR51B5 (Homo sapiens) (UniProt Q9H339)
T4 sequence (whole entry): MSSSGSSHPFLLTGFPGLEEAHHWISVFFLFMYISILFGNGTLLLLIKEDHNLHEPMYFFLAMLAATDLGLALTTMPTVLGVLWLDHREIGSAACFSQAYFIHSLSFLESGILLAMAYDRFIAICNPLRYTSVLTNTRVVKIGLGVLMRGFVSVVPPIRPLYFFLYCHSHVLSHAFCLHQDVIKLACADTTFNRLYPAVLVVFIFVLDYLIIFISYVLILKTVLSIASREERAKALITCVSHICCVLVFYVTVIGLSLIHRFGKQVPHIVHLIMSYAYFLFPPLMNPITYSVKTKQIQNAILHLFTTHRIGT
In short: as §1

OR51B6 (Homo sapiens) = OR51B6 (Homo sapiens) (UniProt Q9H340)
In short: as §1

OR51D1 (Homo sapiens) = OR51D1 (Homo sapiens) (UniProt Q8NGF3)
In short: as §1

OR51F1 (Homo sapiens) = OR51F1 (Homo sapiens) (UniProt A6NGY5)
In short: as §1

OR51F2 (Homo sapiens) = OR51F2 (Homo sapiens) (UniProt Q8NH61)
In short: as §1

OR51G1 (Homo sapiens) = OR51G1 (Homo sapiens) (UniProt Q8NGK1)
In short: as §1

OR51G2 (Homo sapiens) = OR51G2 (Homo sapiens) (UniProt Q8NGK0)
In short: as §1

OR51H1 (Homo sapiens) = OR51H1 (Homo sapiens) (UniProt Q8NH63)
In short: as §1

OR51I1 (Homo sapiens) = OR51I1 (Homo sapiens) (UniProt Q9H343)
In short: as §1

OR51I2 (Homo sapiens) = OR51I2 (Homo sapiens) (UniProt Q9H344)
In short: as §1

OR51J1 (Homo sapiens) = OR51J1 (Homo sapiens) (UniProt Q9H342)
In short: as §1

OR51M1 (Homo sapiens) = OR51M1 (Homo sapiens) (UniProt Q9H341)
In short: as §1

OR51E1 (Homo sapiens) [2] = target: OR51E1 (Homo sapiens) (UniProt Q8TCB6); remark: listed apart in the source
In short: as §1

Measured: odorant receptor agonist call

Sequence of OR51M1 (Homo sapiens) (Q9H341 whole entry): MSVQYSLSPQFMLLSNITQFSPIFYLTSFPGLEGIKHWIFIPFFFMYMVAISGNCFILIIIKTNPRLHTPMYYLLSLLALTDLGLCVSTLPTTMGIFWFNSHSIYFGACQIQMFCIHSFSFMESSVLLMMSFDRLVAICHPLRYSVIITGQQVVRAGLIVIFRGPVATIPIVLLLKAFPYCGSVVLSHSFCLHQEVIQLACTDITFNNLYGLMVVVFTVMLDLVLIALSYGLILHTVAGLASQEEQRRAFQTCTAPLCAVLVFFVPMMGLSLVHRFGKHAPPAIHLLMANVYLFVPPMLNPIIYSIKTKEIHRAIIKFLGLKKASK
Sequence of OR51A7 (Homo sapiens) (Q8NH64 whole entry): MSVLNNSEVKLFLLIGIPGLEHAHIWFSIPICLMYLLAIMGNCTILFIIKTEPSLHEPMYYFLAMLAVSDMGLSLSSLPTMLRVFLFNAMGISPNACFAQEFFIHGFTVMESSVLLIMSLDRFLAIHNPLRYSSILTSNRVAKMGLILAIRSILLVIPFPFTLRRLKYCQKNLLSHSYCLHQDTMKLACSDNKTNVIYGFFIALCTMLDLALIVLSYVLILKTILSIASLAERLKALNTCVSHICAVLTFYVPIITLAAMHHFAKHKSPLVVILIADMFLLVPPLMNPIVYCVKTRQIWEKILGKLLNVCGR
Sequence of OR51I1 (Homo sapiens) (Q9H343 whole entry): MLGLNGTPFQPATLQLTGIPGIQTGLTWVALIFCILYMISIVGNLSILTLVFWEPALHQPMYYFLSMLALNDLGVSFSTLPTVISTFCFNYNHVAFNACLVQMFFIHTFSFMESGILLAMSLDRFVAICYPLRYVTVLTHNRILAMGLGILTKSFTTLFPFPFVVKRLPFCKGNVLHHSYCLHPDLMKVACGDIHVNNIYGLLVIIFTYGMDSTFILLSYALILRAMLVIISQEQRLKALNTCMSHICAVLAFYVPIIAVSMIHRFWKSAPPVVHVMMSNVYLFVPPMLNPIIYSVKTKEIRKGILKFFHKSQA
Sequence of OR51J1 (Homo sapiens) (Q9H342 whole entry): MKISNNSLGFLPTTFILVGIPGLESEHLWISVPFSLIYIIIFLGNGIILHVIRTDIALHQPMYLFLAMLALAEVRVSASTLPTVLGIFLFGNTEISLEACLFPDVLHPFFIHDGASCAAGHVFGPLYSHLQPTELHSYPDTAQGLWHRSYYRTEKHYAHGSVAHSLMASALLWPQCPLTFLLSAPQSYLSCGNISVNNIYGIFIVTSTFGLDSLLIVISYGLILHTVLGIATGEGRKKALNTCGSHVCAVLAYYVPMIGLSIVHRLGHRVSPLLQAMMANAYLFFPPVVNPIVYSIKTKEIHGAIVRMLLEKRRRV
Sequence of OR51B4 (Homo sapiens) (Q9Y5P0 whole entry): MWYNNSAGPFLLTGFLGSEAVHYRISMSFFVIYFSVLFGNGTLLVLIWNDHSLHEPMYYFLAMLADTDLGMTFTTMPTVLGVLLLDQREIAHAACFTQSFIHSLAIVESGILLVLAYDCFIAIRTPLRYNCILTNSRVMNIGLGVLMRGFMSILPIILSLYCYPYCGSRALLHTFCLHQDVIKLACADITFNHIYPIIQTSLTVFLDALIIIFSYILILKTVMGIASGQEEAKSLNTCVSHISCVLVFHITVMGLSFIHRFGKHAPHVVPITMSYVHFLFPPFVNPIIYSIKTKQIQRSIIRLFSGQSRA
Sequence of OR51I2 (Homo sapiens) (Q9H344 whole entry): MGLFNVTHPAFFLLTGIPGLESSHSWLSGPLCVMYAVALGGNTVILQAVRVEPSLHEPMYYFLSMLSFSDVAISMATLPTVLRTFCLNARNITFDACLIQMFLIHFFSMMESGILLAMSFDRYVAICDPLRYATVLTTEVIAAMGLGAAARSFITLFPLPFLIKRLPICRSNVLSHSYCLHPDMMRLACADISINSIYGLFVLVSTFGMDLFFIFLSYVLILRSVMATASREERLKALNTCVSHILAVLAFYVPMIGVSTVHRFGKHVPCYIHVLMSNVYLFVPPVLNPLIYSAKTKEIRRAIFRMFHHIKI
Sequence of OR51B2 (Homo sapiens) (Q9Y5P1 whole entry): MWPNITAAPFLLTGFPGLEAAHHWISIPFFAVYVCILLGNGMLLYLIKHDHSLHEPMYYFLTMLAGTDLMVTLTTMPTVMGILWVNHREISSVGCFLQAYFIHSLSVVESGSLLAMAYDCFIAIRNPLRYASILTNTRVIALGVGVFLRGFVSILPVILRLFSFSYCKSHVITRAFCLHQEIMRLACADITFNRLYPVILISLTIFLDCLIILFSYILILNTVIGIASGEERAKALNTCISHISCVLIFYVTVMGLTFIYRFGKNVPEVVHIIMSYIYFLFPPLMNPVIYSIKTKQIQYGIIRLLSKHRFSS
Sequence of OR51A4 (Homo sapiens) (Q8NGJ6 whole entry): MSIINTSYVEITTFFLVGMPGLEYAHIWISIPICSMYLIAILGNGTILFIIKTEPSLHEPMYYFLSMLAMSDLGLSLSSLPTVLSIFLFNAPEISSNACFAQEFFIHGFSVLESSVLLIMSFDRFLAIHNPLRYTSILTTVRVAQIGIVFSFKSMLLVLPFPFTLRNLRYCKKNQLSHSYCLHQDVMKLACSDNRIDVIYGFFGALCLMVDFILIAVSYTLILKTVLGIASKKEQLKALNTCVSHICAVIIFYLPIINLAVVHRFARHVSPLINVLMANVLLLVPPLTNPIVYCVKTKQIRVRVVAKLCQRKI
Sequence of OR51B6 (Homo sapiens) (Q9H340 whole entry): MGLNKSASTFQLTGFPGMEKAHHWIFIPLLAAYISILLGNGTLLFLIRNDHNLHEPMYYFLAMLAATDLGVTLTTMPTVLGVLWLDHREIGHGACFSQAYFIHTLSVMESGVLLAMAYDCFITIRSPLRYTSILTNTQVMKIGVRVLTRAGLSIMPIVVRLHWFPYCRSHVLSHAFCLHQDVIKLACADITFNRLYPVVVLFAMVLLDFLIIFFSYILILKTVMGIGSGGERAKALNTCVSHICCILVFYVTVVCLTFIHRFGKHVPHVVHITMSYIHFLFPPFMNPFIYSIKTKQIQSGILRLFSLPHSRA
Sequence of OR51D1 (Homo sapiens) (Q8NGF3 whole entry): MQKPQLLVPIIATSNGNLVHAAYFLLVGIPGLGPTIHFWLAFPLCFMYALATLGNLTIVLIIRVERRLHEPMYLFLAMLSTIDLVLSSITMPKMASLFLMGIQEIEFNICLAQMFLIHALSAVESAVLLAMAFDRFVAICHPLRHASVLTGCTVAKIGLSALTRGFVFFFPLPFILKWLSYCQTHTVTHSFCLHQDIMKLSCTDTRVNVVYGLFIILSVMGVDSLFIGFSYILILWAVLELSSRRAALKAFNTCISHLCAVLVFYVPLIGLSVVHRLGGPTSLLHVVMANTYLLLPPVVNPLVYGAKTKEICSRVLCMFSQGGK
Sequence of OR51G1 (Homo sapiens) (Q8NGK1 whole entry): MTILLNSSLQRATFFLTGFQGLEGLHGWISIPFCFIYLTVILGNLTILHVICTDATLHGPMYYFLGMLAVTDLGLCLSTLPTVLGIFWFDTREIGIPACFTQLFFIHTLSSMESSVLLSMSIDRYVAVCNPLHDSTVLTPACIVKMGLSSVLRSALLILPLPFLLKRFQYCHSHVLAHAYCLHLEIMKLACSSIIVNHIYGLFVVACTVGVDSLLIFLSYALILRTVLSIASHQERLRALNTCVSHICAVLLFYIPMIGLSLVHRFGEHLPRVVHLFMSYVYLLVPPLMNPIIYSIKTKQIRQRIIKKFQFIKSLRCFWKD
Sequence of OR51G2 (Homo sapiens) (Q8NGK0 whole entry): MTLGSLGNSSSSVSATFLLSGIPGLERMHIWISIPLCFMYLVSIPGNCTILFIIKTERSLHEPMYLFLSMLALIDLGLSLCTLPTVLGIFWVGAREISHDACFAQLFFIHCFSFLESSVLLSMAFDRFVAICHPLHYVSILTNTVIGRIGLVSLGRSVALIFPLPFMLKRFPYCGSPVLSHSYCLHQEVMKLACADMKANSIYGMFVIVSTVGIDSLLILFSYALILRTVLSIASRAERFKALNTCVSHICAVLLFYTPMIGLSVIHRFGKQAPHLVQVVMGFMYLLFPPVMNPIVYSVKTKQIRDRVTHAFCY
Sequence of OR51F2 (Homo sapiens) (Q8NH61 whole entry): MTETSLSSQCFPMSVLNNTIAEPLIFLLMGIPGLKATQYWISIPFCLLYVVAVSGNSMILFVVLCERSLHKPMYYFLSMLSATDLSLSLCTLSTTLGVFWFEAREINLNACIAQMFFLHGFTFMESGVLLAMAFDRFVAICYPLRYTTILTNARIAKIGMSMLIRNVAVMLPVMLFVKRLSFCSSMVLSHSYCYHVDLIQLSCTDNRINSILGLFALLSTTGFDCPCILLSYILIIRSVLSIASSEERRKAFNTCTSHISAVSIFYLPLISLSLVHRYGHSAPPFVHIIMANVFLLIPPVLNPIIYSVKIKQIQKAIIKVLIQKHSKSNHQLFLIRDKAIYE
Sequence of OR51F1 (Homo sapiens) (A6NGY5 whole entry): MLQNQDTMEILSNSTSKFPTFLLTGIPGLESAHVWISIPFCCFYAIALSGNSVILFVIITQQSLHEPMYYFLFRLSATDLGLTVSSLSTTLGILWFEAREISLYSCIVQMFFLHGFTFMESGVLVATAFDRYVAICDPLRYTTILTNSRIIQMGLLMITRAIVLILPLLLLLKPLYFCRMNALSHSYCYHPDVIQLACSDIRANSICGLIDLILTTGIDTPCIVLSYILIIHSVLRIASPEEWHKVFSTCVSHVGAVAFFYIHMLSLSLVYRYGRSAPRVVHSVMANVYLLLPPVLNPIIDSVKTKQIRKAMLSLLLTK
Sequence of OR51H1 (Homo sapiens) (Q8NH63 whole entry): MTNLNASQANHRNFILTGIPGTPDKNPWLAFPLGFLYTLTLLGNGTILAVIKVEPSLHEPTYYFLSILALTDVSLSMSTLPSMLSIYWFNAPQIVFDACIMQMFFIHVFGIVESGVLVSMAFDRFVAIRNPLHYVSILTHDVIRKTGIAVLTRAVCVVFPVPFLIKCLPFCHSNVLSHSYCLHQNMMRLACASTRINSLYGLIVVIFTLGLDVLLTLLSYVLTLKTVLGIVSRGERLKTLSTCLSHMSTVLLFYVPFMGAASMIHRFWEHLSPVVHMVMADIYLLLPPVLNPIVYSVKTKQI

C=CCc1ccccc1
inactive: OR51E1 (Homo sapiens) [1] | OR51E2 (Homo sapiens) | OR51L1 (Homo sapiens)

Cc1c([N+](=O)[O-])c(C)c([N+](=O)[O-])c(C(C)(C)C)c1[N+](=O)[O-]
not listed: OR51E1 (Homo sapiens) [1] | OR51E1 (Homo sapiens) [2]
inactive: all other assays above

O=c1cc(O)c2ccccc2o1
inactive: OR51E1 (Homo sapiens) [1] | OR51E2 (Homo sapiens) | OR51L1 (Homo sapiens)

CCC1CCC(=O)O1 (configuration not stated)
inactive: OR51E1 (Homo sapiens) [1] | OR51E2 (Homo sapiens) | OR51L1 (Homo sapiens)

C=CCOC(=O)Cc1ccccc1
active: OR51L1 (Homo sapiens)
not listed: OR51F1 (Homo sapiens) | OR51H1 (Homo sapiens)
inactive: all other assays above

Cc1cccc(C)c1
inactive: OR51B5 (Homo sapiens)

COc1ccc(C=O)cc1
inactive: OR51B5 (Homo sapiens)
